Sampled rows, rich in hits. Any-hit rate of the full collection: about 3.6%.
UCH37 DUB inh: human UCH37 deubiquitinating enzyme inhibition; inhibition, % (test concentration not listed); actives 0.33% (n = 330,000); AID 588478; purified proteasome/UCH37, Ub-AMC cleavage fluorescence;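 active = mean inhibition over replicate wells above about 20%, limit read from the data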;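 also: 0% = compound-free wells with enzyme and 100% = wells lacking proteasome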
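Material: human UCH37 enzyme supplied as purified proteasome complex. Measure: % inhibition of Ub-AMC cleavage fluorescence. Medium: pH 7.4 Tris-HCl (50 mM) with ovalbumin, ATP-MgCl2, DTT. Times: 30 min preincubation with enzyme, 25 min cleavage at room temperature. Detection: AMC fluorescence intensity at 355/460 nm.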
NadD block: blocks S. aureus nicotinate mononucleotide adenylyltransferase; purified NadD enzyme, colorimetric absorbance read-out; inhibition, % at 20 µM; actives 0.78% (n = 360,000); AID 602399; in the data active = inhibition above about 26%
SENP1 FRET inh: blocks the human SENP1 SUMO protease catalytic domain | recombinant SENP1 catalytic domain, CyPet-SUMO1-YPet FRET cleavage | inhibition, % at 10 µM | AID 624204 | Q9P0U3 | actives 0.21% (n = 360,000);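 active = inhibition at least 30% at 10 µM, raw YFP signal under a set limit, fluorescence ratio 0.5 to 1.5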;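 also: 0% = enzyme with DMSO and 100% = no enzyme wells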
Target sequence (Q9P0U3 419-644 limits assumed): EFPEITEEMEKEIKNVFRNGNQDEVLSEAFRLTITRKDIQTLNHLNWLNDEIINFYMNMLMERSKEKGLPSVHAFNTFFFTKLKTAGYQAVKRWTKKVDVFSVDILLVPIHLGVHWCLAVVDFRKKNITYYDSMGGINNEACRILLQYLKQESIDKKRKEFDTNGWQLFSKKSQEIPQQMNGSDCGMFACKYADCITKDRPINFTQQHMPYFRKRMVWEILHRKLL
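Assay system: hSENP1 catalytic domain, recombinant. Amount: SENP1 enzyme, 20 pM final. Schedule: 50 min reaction, RT, dark. Technique: FRET, CFP and YFP emission. Control set: no-enzyme wells low, DMSO-plus-enzyme wells high control.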
ATG4B inhibitor: inhibitors of human ATG4B cysteine protease. Q9Y4P1. ATG4B cleavage of LC3-PLA2, NBD-HPC fluorescence, 1 h. inhibition, % at 8.33 µM. actives 0.51% (n = 340,000). AID 504462; in the data active = inhibition above about 40%
Target sequence (Q9Y4P1 whole entry, looked up): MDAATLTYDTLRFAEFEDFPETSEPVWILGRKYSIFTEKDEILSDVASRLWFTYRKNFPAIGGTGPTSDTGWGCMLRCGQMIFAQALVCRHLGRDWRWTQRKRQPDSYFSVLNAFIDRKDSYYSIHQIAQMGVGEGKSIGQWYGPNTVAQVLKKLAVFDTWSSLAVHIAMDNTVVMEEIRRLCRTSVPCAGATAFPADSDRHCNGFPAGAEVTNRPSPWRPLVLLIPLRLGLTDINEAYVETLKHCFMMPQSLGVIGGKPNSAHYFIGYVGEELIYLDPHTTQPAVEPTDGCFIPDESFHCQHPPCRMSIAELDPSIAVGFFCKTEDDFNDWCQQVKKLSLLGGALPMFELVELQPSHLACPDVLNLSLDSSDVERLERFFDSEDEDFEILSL
GRIN3A LBD mod: modulators (binders) of human NR3A ligand-binding domain | Tm shift relative to glycine control, % at 25 µM | actives 2.5% (n = 340,000) | AID 1259313 | NR3A LBD differential scanning fluorimetry, Tm shift; 0% = protein alone, 100% = glycine-bound protein;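 active = melting temperature shift of at least 10% of the positive control shift, at one fixed dose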
* marks the source's active call; other numbers are inactive results; / = no result shown.

SMILES	UCH37 DUB inh	NadD block	SENP1 FRET inh	ATG4B inhibitor	GRIN3A LBD mod
Cc1cc(C(F)(F)F)nn1CC(=O)N(C)C1CCCCC1	32*	-4	1	-9	1
CN(Cc1c(C(=O)NN=Cc2cccc(O)c2)nnn1-c1nonc1N)C1CCCCC1	-9	/	/	/	/
C=CCc1cccc2cc(C(=O)Nc3ccc(S(=O)(=O)Nc4nnc(CC)s4)cc3)c(=O)oc12	9	50*	-13	-13	-9
COc1cc(O)ccc1C=NNC(=O)c1ccc([N+](=O)[O-])cc1	5	/	/	/	/
ON=Cc1cccn1-c1ccc(O)cc1	1	/	/	/	/
CC(=NNC(=O)CN(c1ccccc1)S(=O)(=O)c1ccccc1)c1ccccc1O	2	/	/	/	/
COc1ccc(S(=O)(=O)N[C@@H](C)C(=O)OCC(=O)Nc2cc3oc4ccccc4c3cc2OC)cc1	-3	-4	0	-16	25*
CCC(=O)Nc1ccc(NC(=O)/C=C/c2ccc(Cl)cc2)cc1	2	-1	2	6	20*
COc1cc(-c2nc3ccc(C)cn3c2Nc2ccc3c(c2)OCCO3)ccc1O	/	14	-18	-12	23*
Cn1c(=O)[nH]c(=O)c2c1nc(NCCc1ccccc1)n2CC(O)COc1ccccc1 (stereo not given)	-1	5	2	-8	0
CC(/C=C1\SC(=S)N(NC(=O)c2ccccc2C)C1=O)=C\c1ccccc1	5	14	0	23	2
CC[C@]12c3[nH]c4cc(-c5ccco5)ccc4c3CCN1C(=O)[C@@H](CC(=O)NC/C=C(\C)CCC=C(C)C)C[C@@H]2C(=O)N1CCN(C(=O)C2CC2)CC1	-23	8	-34	/	-1
O=c1c2ccccc2nc(/C=C/c2c[nH]c3ccccc23)n1CCO	-12	3	-36	1	-4
O=[N+]([O-])c1cccc2ccc(/C=C/c3ccc(C(F)(F)F)cc3)nc12	4	-2	1	-6	17*
C=CCn1c(COc2ccc(Cl)cc2)nnc1SCC(=O)NN=Cc1ccccc1	0	/	/	/	/
CSc1ccccc1OCc1cc(C(=O)N(C)Cc2nonc2C)no1	3	-13	1	-6	13*
O=C(Nc1ccc2c(c1)OCO2)c1cc(-c2ccc(O)cc2)on1	3	6	0	9	18*
O=C(NN=C1CCSC1)c1cc(Cl)ccc1O	-96	/	/	/	/
Cc1[nH]c2ccc(C(=O)Nc3ccncc3)cc2c1C	1	0	-2	0	9
Cc1cc(NC(=O)c2ccc(NC(=O)c3cccs3)cc2)no1	0	-2	3	-3	14*
O=C(Nc1ccc(OCc2ccccc2)cc1)c1cccs1	1	-6	0	5	25*
O=C1c2ccccc2/C(=C\c2ccc3[nH]ccc3c2)N1c1ccccc1	-4	22	-34	19	-1
CCn1c(SCC(=O)Nc2ccc(NC(C)=O)cc2)nc2c([nH]c3ccccc32)c1=O	4	-4	0	3	12*
O=C(Nc1cccnc1)c1cc(-c2cc(Cl)ccc2O)n[nH]1	3	-5	3	-9	32*
O=C(NC(=S)NCCc1ccccn1)c1ccccc1	5	-4	3	1	1
SMILES	UCH37 DUB inh	NadD block	SENP1 FRET inh	ATG4B inhibitor	GRIN3A LBD mod
Cc1cc(C)nc(N=C(N)Nc2ccc(C)c([N+](=O)[O-])c2)n1	4	/	/	/	/
COc1ccc(Cl)cc1C=CC=NNS(=O)(=O)c1ccc(C)cc1	/	4	0	0	20*
S=C(NCc1ccco1)NN=Cc1cccnc1	10	/	/	/	/
Cc1ccc2c(nc3sc(=Cc4cccs4)c(=O)n32)c1C	-3	/	/	/	/
COC(=O)[C@H](C)NC(=O)Nc1ccc(OC)c(OC)c1	-4	-3	0	5	2
Cc1cc(O)c(C=O)c2c1C(=O)Oc1c(CO)c(O)c3c(c1O2)C(O)OC3=O (stereo not given)	/	34*	30*	86*	1
CCOC(=O)c1c(NC(=O)C(=O)N/N=C/c2ccc(O)c(OC)c2)sc2c1CCCCC2	/	32*	-1	7	-1
Cc1ccc(NC(=O)Cn2c3ccc(F)cc3c3nc4n(c(=O)c32)CCS4)cc1F	-17	23	2	11	12*
CC(=O)N[C@@H](Cc1c[nH]c2ccccc12)C(=O)OCC(=O)Nc1ccc2c(c1)OCO2	4	0	3	1	12*
N#CC(=C(O)COC(=O)CCc1ccc(S(=O)(=O)N2CCOCC2)cc1)c1nc2ccccc2[nH]1	-9	/	/	/	/
CC(=O)Nc1ccc(Nc2cc(C)nc3c(-c4ccccc4)cnn23)cc1	-134	6	-1	3	33*
CC(=NOCC(=O)OCC(=O)NC(=O)c1ccccc1)c1ccc2c(c1)OCO2	4	/	/	/	/
Cc1ccc(NC(=O)CN(C)C(=O)Cn2nnc(-c3ccccc3C)n2)cc1	-1	-5	2	-9	-3
O=C(Nc1ccc(NC(=O)c2ccc(Cl)cc2Cl)cc1)c1cccs1	-22	7	1	0	-4
COc1cc(/C=N/Nc2ccc(C(F)(F)F)cn2)ccc1O	/	-2	3	2	30*
CC(Cc1ccccc1)=NNC(=O)c1cc(C(C)(C)C)[nH]n1	3	/	/	/	/
CC(C)c1cccc(-c2ccc3c(c2)S(=O)(=O)c2cccc(C(=O)O)c2C3=O)c1	5	1	-8	-12	24*
COc1ccc(NC(C)=O)c([N+](=O)[O-])c1[N+](=O)[O-]	6	-5	3	-2	14*
CC(=O)c1cccc(Nc2nc(-c3cccc([N+](=O)[O-])c3)cs2)c1	/	25	3	10	20*
Cc1onc(-c2c(F)cccc2Cl)c1C(O)c1ccc(F)cc1 (stereo not given)	7	-2	-1	7	11*
C[C@H]1CN([C@@H](C)CO)C(=O)c2cccc(NC(=O)Nc3ccc(C(F)(F)F)cc3)c2O[C@@H]1CN(C)Cc1ccc(Cl)c(Cl)c1	1	1	2	-8	12*
N#Cc1ccc(Oc2ccc(C=NO)cn2)cc1	5	/	/	/	/
O=C(CN1CCc2ccccc21)NCc1ccc2c(c1)OCO2	1	-2	-6	-7	-1
Cc1cc(Nc2ccccc2Cl)nc(-c2ccccc2O)n1	-2	-4	1	7	1
CC(C)C(=O)Nc1ccc(Nc2ccccc2)cc1	3	-1	-1	-3	26*
SMILES	UCH37 DUB inh	NadD block	SENP1 FRET inh	ATG4B inhibitor	GRIN3A LBD mod
CCOC(=O)c1c(C2COc3ccccc3O2)csc1N (stereo not given)	4	-5	2	-2	-12
CCc1cc(C(=O)NN=Cc2ccc(O)cc2)c2ccccc2n1	6	/	/	/	/
O=C(COc1ccc(Cl)cc1Cl)NN1C(=O)C2C3C=CC([C@@H]2C1=O)C31CC1 (stereo not given in full)	3	-2	-3	-2	-11
Cc1ccc(S(=O)(=O)ON=C2CCCc3ccccc32)cc1	6	/	/	/	/
COc1ccc(-c2[nH]ncc2C=NNS(=O)(=O)c2ccc(Cl)cc2)cc1	4	/	/	/	/
O=C(O)CCCN1C(=O)/C(=C/c2cn(-c3ccccc3)nc2-c2cccs2)SC1=S	8	34*	24	5	3
Cc1ccccc1N1CC(C(=O)Nc2nnc(SCc3ccccn3)s2)CC1=O (stereo not given)	2	20	0	4	-2
CCOc1ccc2nc(NC(=O)c3ccc(S(=O)(=O)N4CCOCC4)cc3)sc2c1	-48	7	0	7	29*

Screens from PubChem.
